This data set has as its system MS2 coat protein. Kind of data set: apparent Kd, MS2 coat protein; higher = weaker binding; RNA-MaP array. The gist of the method:
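With or without input ligand, designed RNAs transcribed on an Illumina sequencing chip from sequenced DNA templates were incubated at room temperature with fluorescently labeled MS2 coat protein at 1.5 nM to 3 μM. The buffer was Tris-HCl pH 7.5 with KCl, MgCl2, BSA, DTT, tRNA and Tween20, and incubation ran 0.8–1.5 h at the lowest and 10–20 min at the highest concentrations. Apparent Kd is reported as the median of fits to binding curves from individual clusters. Designs measured on fewer than 10 clusters are not included.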

Where [1] appears, read: designed as: ON switch for flavin mononucleotide, no ligand.
Where [2] appears, read: ligand present: flavin mononucleotide, designed as: ON switch for flavin mononucleotide.
Setting [3] is: designed as: OFF switch for theophylline, no ligand.
[4] abbreviates: ligand present: theophylline, designed as: OFF switch for theophylline.
[5] abbreviates: designed as: OFF switch for flavin mononucleotide, no ligand.
Setting [6] is: ligand present: flavin mononucleotide, designed as: OFF switch for flavin mononucleotide.
Where [7] appears, read: designed as: OFF switch for tryptophan, no ligand.
[8] abbreviates: ligand present: tryptophan, designed as: OFF switch for tryptophan.
The mark [9] stands for this setting: designed as: ON switch for theophylline, no ligand.
The mark [10] stands for this setting: ligand present: theophylline, designed as: ON switch for theophylline.

As for “UUCUGUUCCAAGAAGGUCAAAAUUGAUGCCUCUGAAGGAUAUUGGACAGCCAAGGUCUGUGACAUGAGGAUCACCCAUGUUCAG”, the “apparent Kd” value was determined as 6.72 nM under setting [1] and 6.14 nM under setting [2].
For the sequence “CGGGAACGAUAUGAUACCAGCCUGCGAAAGAAUGCUUAGUACAUGAGGAUCACCCAUGUAGGCCCUUGGCAGCAUCGACUCAAGU”, the “apparent Kd” value worked out at 14.8 nM under setting [3] and 19.7 nM under setting [4].
Consider “UAAAUUGAAGGAUAUACAUGAGGAUCACCCAUGUAAGAAAUACAUGAAAAUAACAACAGUAGAAGGUCAAAACU”, for which the “apparent Kd” value runs as follows: under setting [5], 15.9 nM; under setting [6], 12.7 nM.
As to “AGGCACCAGAGAGGAUAUUAGGACAGCGAACAUGAGGAUCACCCAUGUAUGUUUGUUAGGCGAGCUAAGAAGGCUCCACGGGUU”, the “apparent Kd” value was 6.9 nM under setting [5] and 6.73 nM under setting [6].
For “CUGUACAUGAGGAUCACCCAUGUUAGACCAGCUUAAAAUAUAAGAAGGUUGAGGGCUUGACCAACAAAGGAUAUUAUGUGACCA”, the “apparent Kd” value is, setting by setting: under setting [1], 27.7 nM; under setting [2], 18.1 nM.
Consider “CUUGUGCUGACGGCCGCCACUUUAUGGGAGUCCUGUUCUGAUUGAUACAUGAGGAUCACCCAUGUAAGGACCGGGUCGUACCAUA”, for which the “apparent Kd” value under setting [7] came to 18 nM and the “apparent Kd” value under setting [8] is 22.3 nM.
In the case of “UCAGGACAUGAGGAUCACCCAUGUUGUCAAACCAAAGGAUAUAGGCUGAUCGAAAGAGAACUAGAAGGUUGCGAUU”, the “apparent Kd” value is, setting by setting: under setting [1], 20.1 nM; under setting [2], 15.6 nM.
In the same order, the values of “GUGGCACUCCUAGGAUAUUCACCUUGCGUAGAAAGACAUGAGGAUCACCCAUGUGUCUCUUAUUUGAAGAAGGAGGAACCUCGG” are 12.7 nM and 13 nM.
As for “GAUACUACAUAGAAGGUACCGAUGAGCAAUUAACAAUGUGCGGCAACAUGAGGAUCACCCAUGUGUAAGGAUAUAUGCAGAACA”, the “apparent Kd” value under setting [5] came to 20.9 nM and the “apparent Kd” value under setting [6] is 15.5 nM.
In the case of “AAAAUAGCAGGAUAUACAUGAGGAUCACCCAUGUCAAGACAGCACGGUGCAAGGUAGGGUAGAAGGGCUAAUUG”, the “apparent Kd” value is 22.8 nM under setting [5] and 30.1 nM under setting [6].
Consider “GAUGGUGUCAAGGAUAUUCCUAGCGGCUCGUUCGAAGAAGGUGAUACAUGAGGAUCACCCAUGUCCCUCCAUUU”, for which the “apparent Kd” value under setting [5] is 18.2 nM and the “apparent Kd” value under setting [6] turned out to be 16.9 nM.
Turning to “CGACAUUAGUAGAAGGAGGAGUAGCGAUAGAGCCUAGGAUAUACGAACAAAUACAUGAGGAUCACCCAUGUUGACGAUCCAUCA”, the “apparent Kd” value under setting [5] turned out to be 49 nM and the “apparent Kd” value under setting [6] came out at 45.8 nM.
In the same order, the values of “UGUUGGGAAACAGGAUAUGAGCUUAAAGCACAAGGGAUUCGCACAUGAGGAUCACCCAUGUAACGUCAGAAGGGUUUGUUUGUA” are 51.2 nM and 42.2 nM.
With “UGUCGAUGAUCCAAGGAUAUAUGGAUGCUGACAUGAGGAUCACCCAUGUCCCGAGAAAUCAUUAAAUAGAAGGUGGGCUAUGGCAA”, the “apparent Kd” value runs as follows: under setting [1], 45.9 nM; under setting [2], 21.2 nM.
As to “CGGGCACAUGAGGAUCACCCAUGUAAGGAUAUGAACAGUUUUCACAGAGUUUCACUAUUCAGAAGGUACGUUUC”, the “apparent Kd” value runs as follows: under setting [5], 24.2 nM; under setting [6], 20.8 nM.
Turning to “CCGAUGAUGAUAGGAUAUCUAGGAGUUAAGACGCCGUCUACAUGAGGAUCACCCAUGUUUCGAUUAGAGAAGGAUCGGGAUUCG”, the “apparent Kd” value runs as follows: under setting [1], 13.1 nM; under setting [2], 7.13 nM.
On to “UCGACAUGAGGAUCACCCAUGUGCCUCGGAUGUCGUUAGAGUGAGGAUAUGUCACACCAAAACGUACAGAAGGCACUUAUUAGA”, for which the “apparent Kd” value is, setting by setting: under setting [5], 296 nM; under setting [6], 267 nM.
In the same order, the values of “AAUAGAGCACUAGGAUAUGUUUCGUGUGCAGGUGGACAUGAGGAUCACCCAUGUAUAUGUUCAAGACAGAAGGAGACAGAUGAA” are 59.2 nM and 38.4 nM.
Turning to “GUAAGACAAGGCAAGGAUAUGCCCUAAUGGACAUGAGGAUCACCCAUGUGGUUGCAUAAUCAAAAGCAGAAGGUGCUACAACACGG”, the “apparent Kd” value under setting [1] came out at 48.3 nM and the “apparent Kd” value under setting [2] was found to be 38.8 nM.
The matching figures for “CAGAGUUCCUAAGGAUAUUGCUGGUCCGCAGUUCAAGAAGGUAGGUAUAAAAUGCUUAAACAUGAGGAUCACCCAUGUCAAGCC”: 6.75 nM and 6.08 nM.
Regarding “AAUGAAAAGCAGAAGGCCUUAGCAAGUCGUAGAGGAGGAUAUGCGUACGCGGGUUGGCCAACAUGAGGAUCACCCAUGUCACCA”, the “apparent Kd” value by setting is: under setting [5], 22.4 nM; under setting [6], 26.3 nM.
Regarding “AGCCGUUGGGAUAGACAUGAGGAUCACCCAUGUAAAAGCGAAGAGGAUAUCAGAAUUAAGACAACAGAGAAGGCAUAAAUACAA”, the “apparent Kd” value under setting [1] worked out at 38.1 nM and the “apparent Kd” value under setting [2] was found to be 28.3 nM.
As for “GUCUAAGGCCAAGGAUAUUGCGUACUUGCGGAUGAUAGUAGAAAACAUGAGGAUCACCCAUGUCACAAGAAGGUGGUCCUGGGA”, the “apparent Kd” value is, setting by setting: under setting [5], 323 nM; under setting [6], 176 nM.
For “GAAAACGAUCCCAAUACAUGAGGAUCACCCAUGUGGUGCAGUCAGGAUAUCACUACACCAAAACUUGAGAAGGGACACAUCGCC”, the “apparent Kd” value under setting [5] came to 347 nM and the “apparent Kd” value under setting [6] is 318 nM.
The matching figures for “AUGAUAUGGGACAUGAGGAUCACCCAUGUCGGCUUUGUCACGCAGGAUAUUGCGACUCAAAUCGUCAAGAAGGGCGGAGACUCC”: 21.5 nM and 19.6 nM.
Turning to “CUUACACAUGAGGAUCACCCAUGUCAUGAUACCAGCCAAUACACUGGCCCUUGGCAGCAUCUCAGCCUCAGCUACAUUGACUGAC”, the “apparent Kd” value came to 19.9 nM under setting [9] and 27.1 nM under setting [10].
Consider “UUUAACAAGAACGUCCUGAGUGACAAGCUACGAGGACCGGUACGGCCGCCACUCGUACCAAAACAUGAGGAUCACCCAUGUUAAA”, for which the “apparent Kd” value was 17.4 nM under setting [7] and 17.8 nM under setting [8].
With “CUUACUCGUCUAGGAUAUCGAAUGCCAACAUGAGGAUCACCCAUGUGUGGGUUGAUCGUCUAGGCCGAGAAGGAGACUGCAAUC”, the “apparent Kd” value was found to be 8.88 nM under setting [5] and 18.1 nM under setting [6].
In the same order, the values of “UCCUCGCACGAGAAGGCAAGCCGAGAAACACCUUGAGGAUAUCGUCGACAGACCACCGGGACAUGAGGAUCACCCAUGUGGGCC” are 75.2 nM and 49 nM.
For “UGGCCGUAGAAGAAGGAGGACACCGUUUUGUCACGGACAUGAGGAUCACCCAUGUAGAUAAUUGCCUAGGAUAUUCGCUCAUUU”, the “apparent Kd” value under setting [1] was 15.9 nM and the “apparent Kd” value under setting [2] was determined as 7.52 nM.
On to “UCUCAGUGAGGAUAUCGAACAGACCUUUGUGUGCUAAUUUUCGAGAAGGCACAUGAGGAUCACCCAUGUGACUC”, for which the “apparent Kd” value under setting [5] worked out at 54.6 nM and the “apparent Kd” value under setting [6] amounted to 49.7 nM.
Turning to “GCUGAACAUGAGGAUCACCCAUGUCCGGAUACCAGCGGACCUCAUCGCCCUUGGCAGCCGAACCAACAGCUUGUGGUGUUCACUC”, the “apparent Kd” value runs as follows: under setting [9], 35.4 nM; under setting [10], 49.9 nM.
Turning to “UCGCCGCUGGAGACAUGAGGAUCACCCAUGUGGUCUUUCGUAAGAAGGUGCCUAUAGAACUUUUGCAAGGAUAUUACGCCGGAG”, the “apparent Kd” value came out at 217 nM under setting [5] and 113 nM under setting [6].
The matching figures for “UUAUGUCGGUAGGAUAUUAGACGUGGUUAUACGUAAGAAGGACCAACAUGAGGAUCACCCAUGUGAGAUAGUUC”: 14.4 nM and 24.7 nM.
On to “UAAUUCACUAUUCACGGUCCGAUGUUCGAUACCAGAUCAUUUCGAAUCCCUUGGCAGCGAUUAACAUGAGGAUCACCCAUGUAAC”, for which the “apparent Kd” value under setting [3] was 32.2 nM and the “apparent Kd” value under setting [4] worked out at 83.9 nM.
“UUACCAGCAGGAUAUUCAUCUGUUAACAUGAGGAUCACCCAUGUCUCGUGAUCGAACUAGGAAGAAGGGCUUAUAC”: the “apparent Kd” value is, setting by setting: under setting [5], 74.4 nM; under setting [6], 77.3 nM.
In the same order, the values of “GUGUUAUAUCCGUAACAUGAGGAUCACCCAUGUGUGAGAUCGAAGGAUAUCUGUCUGAGCUCAAAAGAGAAGGUCGAUACAAUG” are 57.6 nM and 44.9 nM.
As for “GAUCCCACGAAGAAGGUCAGAUUUAGAUUACUUGAAGGAUAUUCACAUGAGGAUCACCCAUGUCCCGGCGCGGACUAGCCGAAU”, the “apparent Kd” value runs as follows: under setting [5], 107 nM; under setting [6], 235 nM.
Turning to “UGACCACAUGAGGAUCACCCAUGUCAGGAUAUAGGUACACUGGUACAGCCUUUUCGGCCUAGAAGGGACUCUCU”, the “apparent Kd” value was 9.09 nM under setting [5] and 8.42 nM under setting [6].
In the same order, the values of “UCAUUUUCAGAAGGAUAUUUACCAGGCCAAGGUAAAGAAGGUCUAUGGGUCACUUCCUUGAUACAUGAGGAUCACCCAUGUGAA” are 292 nM and 429 nM.
In the case of “CAUGCUAACAUGAGGAUCACCCAUGUUCCGGCGUAAACUGCACAGGAUAUCGAGAAUUUACAAGCCGAGAAGGGUGCGUAGCAU”, the “apparent Kd” value is, setting by setting: under setting [1], 195 nM; under setting [2], 71.7 nM.
As for “GUGGCUUCGGUGAGGAUAUGUCCGAUAAAACUGAGACAGAAGGCACAUGAGGAUCACCCAUGUAGCGUUGAUUC”, the “apparent Kd” value runs as follows: under setting [5], 17.5 nM; under setting [6], 44.5 nM.
As to “GGCCUCACAUGAGGAUCACCCAUGUUACUACUUGUUCGAUUGGAGGAUAUCUCUAGAAUUUACUGAGAGAAGGCCAAUAUGGGA”, the “apparent Kd” value runs as follows: under setting [5], 236 nM; under setting [6], 191 nM.
“AUUAACAUGAGGAUCACCCAUGUUCUCACACGAGGACCGGUACGGCCGCCACUCGGUUUGGUAUUGGUCACUAGGCAGUUAGGAG”: the “apparent Kd” value is 15.9 nM (designed as: ON switch for tryptophan, no ligand) and 17.6 nM (ligand present: tryptophan, designed as: ON switch for tryptophan).
“AAACAUGCGUGAGAGGAUAUGUCAUUAAUAACAUGAGGAUCACCCAUGUUCGAUGAUUGAAAUAAACAGAAGGCUCCGGUCUGUAA”: the “apparent Kd” value under setting [1] turned out to be 27 nM and the “apparent Kd” value under setting [2] was found to be 18.7 nM.
Regarding “CACGCCAUAGGAUAUACAUGAGGAUCACCCAUGUGGUGGUAGCAGCCAUAACGGUACAGUAGAAGGAUGUGCGA”, the “apparent Kd” value is, setting by setting: under setting [5], 274 nM; under setting [6], 171 nM.
The matching figures for “UAUAGUUAAAAGGAUAUCGAAAACAAGCGUAAACGAGAAGGUUUAACAUGAGGAUCACCCAUGUAAGGAGAUGG”: 58.4 nM and 139 nM.

Usually apparent Kd stands for a dissociation constant that holds for the conditions of the assay.

The record behind these values is the EternaBench riboswitch data.
